Laboratory results taken from ChEMBL document CHEMBL3120113, “New 1-arylindoles based serotonin 5-HT7 antagonists. Synthesis and binding evaluation studies” (Eur J Med Chem, 2014).

What was measured:
[1] = target: T1, 5-hydroxytryptamine receptor 1A (Rattus norvegicus, UniProt P19327); test: Displacement of [3H]-8-OH-DPAT from 5HT1A receptor in rat hippocampus homogenates after 15 mins by scintillation counting; assay type: tissue-based
T1 sequence (P19327 whole entry): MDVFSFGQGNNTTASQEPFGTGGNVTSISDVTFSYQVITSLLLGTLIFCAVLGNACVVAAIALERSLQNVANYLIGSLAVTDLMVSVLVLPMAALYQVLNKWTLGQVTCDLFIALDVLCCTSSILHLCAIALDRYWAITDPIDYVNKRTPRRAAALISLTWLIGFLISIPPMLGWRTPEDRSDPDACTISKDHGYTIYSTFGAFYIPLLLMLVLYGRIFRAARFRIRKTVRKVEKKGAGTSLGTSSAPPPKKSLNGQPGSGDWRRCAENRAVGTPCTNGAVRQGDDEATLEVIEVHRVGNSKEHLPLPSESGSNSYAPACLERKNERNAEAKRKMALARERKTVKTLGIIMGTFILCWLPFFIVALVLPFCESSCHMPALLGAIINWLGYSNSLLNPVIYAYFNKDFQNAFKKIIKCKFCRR
Outline: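 Rat hippocampal membranes were prepared in 50 mM Tris–HCl pH 7.4 (35,000 g spins, 10 min at 37 °C between). Resuspended in Tris–HCl with 4 mM MgCl2, 10 mM pargyline and 0.1% ascorbate. 1 nM [3H]-8-OH-DPAT, 15 min at 37 °C, GF/B filtration. 10 μM 5-HT defined nonspecific binding. Triplicates at 7–8 concentrations (10⁻¹¹–10⁻⁴ M).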

[2] = target: 5-hydroxytryptamine receptor 2A (Homo sapiens) (UniProt P28223); test: Binding affinity to 5HT2A receptor (unknown origin) at 1 uM
[3] = target: 5-hydroxytryptamine receptor 2A (Homo sapiens) (UniProt P28223); test: Binding affinity to 5HT2A receptor (unknown origin) at 10 nM
[4] = target: T2, 5-hydroxytryptamine receptor 7 (Homo sapiens, UniProt P34969); test: Displacement of [3H]-5-CT from cloned human 5HT7B receptor expressed in HEK293 cells after 1 hr by scintillation counting; assay type: cell-based
Outline: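 HEK293 membranes stably expressing human 5-HT7b receptor, homogenized and spun twice at 35,000 g with 15 min at 37 °C between. Assay buffer was 50 mM Tris–HCl with 4 mM MgCl2, […] and 0.1% ascorbate. 0.6 nM [3H]-5-CT, 1 h at 37 °C, then filtration. 10 μM 5-HT defined nonspecific binding. Triplicates at 7–8 concentrations (10⁻¹¹–10⁻⁴ M).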

[5] = target: T3, 5-hydroxytryptamine receptor 1A (Homo sapiens, UniProt P08908); test: Binding affinity to 5HT1A receptor (unknown origin)
T3 sequence (P08908 whole entry): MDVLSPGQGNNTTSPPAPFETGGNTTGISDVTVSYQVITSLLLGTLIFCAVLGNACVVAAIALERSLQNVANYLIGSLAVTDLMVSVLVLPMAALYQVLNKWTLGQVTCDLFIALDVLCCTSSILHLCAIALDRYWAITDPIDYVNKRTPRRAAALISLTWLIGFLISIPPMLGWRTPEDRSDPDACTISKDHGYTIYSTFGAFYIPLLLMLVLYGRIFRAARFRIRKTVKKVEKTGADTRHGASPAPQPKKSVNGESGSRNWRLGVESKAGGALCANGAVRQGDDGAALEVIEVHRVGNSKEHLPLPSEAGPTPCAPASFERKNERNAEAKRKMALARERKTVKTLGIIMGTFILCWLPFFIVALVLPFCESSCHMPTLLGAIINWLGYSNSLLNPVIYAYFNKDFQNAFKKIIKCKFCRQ

[6] = target: T2, 5-hydroxytryptamine receptor 7; test: Binding affinity to 5HT7 receptor (unknown origin)
[7] = Selectivity ratio of Ki for human 5HT7B receptor to Ki for 5HT1A receptor in rat hippocampus homogenates; assay type: tissue-based
Outline: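 Ratio of Ki values from two radioligand displacement assays. 5-HT1A: rat hippocampal membranes, 1 nM [3H]-8-OH-DPAT, 15 min at 37 °C, filtration. 5-HT7b: membranes from HEK293 cells stably expressing the human receptor, 0.6 nM [3H]-5-CT, 1 h at 37 °C. Both used Tris-HCl buffer with MgCl2, pargyline and ascorbate, and 10 μM 5-HT for nonspecific binding. Compounds were tested in triplicate at 7–8 concentrations (10⁻¹¹–10⁻⁴ M). Ki was derived by Cheng–Prusoff from three experiments.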

T2 sequence (P34969 whole entry): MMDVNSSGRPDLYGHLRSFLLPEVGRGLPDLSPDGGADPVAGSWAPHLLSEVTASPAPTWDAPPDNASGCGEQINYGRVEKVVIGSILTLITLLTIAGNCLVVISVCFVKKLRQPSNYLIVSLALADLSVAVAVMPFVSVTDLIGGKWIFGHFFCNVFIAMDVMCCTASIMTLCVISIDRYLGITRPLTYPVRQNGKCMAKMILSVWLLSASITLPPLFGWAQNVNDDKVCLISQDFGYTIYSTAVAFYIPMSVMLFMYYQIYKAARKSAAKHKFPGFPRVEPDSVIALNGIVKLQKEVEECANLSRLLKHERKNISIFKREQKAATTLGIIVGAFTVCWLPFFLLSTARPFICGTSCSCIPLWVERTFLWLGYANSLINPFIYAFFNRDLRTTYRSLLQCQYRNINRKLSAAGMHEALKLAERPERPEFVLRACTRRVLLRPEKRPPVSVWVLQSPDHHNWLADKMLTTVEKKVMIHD
Chain of 5-hydroxytryptamine receptor 2A (Homo sapiens) (P28223 whole entry): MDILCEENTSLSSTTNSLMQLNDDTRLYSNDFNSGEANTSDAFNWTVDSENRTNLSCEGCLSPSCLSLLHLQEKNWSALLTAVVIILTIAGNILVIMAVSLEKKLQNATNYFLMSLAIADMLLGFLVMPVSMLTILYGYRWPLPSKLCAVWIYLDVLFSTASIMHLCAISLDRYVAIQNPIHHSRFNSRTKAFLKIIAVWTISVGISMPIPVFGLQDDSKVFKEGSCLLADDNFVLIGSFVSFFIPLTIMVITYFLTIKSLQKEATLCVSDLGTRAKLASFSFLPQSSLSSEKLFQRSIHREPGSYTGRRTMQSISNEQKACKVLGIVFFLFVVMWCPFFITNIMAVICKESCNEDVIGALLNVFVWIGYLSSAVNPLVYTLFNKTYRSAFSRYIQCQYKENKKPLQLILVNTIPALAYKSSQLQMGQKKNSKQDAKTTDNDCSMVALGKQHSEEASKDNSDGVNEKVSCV

SMILES	Ki [1] [µM]	also measured
c1ccc(-c2ccc(-n3cc(CN4CCN(c5ccccc5)CC4)c4ccccc43)cc2)cc1	49	–
Cc1cccc(-n2cc(CN3CCN(c4ccccc4)CC3)c3ccccc32)c1C	0.324	–
c1ccc(N2CCN(Cc3cn(-c4ccc5ccccc5c4)c4ccccc34)CC2)cc1	1.95	–
c1ccc(N2CCN(Cc3cn(-c4ccccc4)c4ccccc34)CC2)cc1	0.216	–
CCc1ccccc1-n1cc(CN2CCN(c3ccccc3)CC2)c2ccccc21	0.134	–
Cc1ccccc1-n1cc(CN2CCN(C)CC2)c2ccccc21	2.91	–
c1ccc(N2CCN(Cc3cn(-c4cccc5ccccc45)c4ccccc34)CC2)cc1	0.545	–
Cc1cccc(-n2cc(CCN(C)C)c3ccccc32)c1C	0.076	Ki [4]: 0.317 µM
CN(C)CCc1cn(-c2cccc3ccccc23)c2ccccc12	0.144	Ki [4]: 0.649 µM
Cc1ccccc1-n1cc(CCN(C)C)c2ccccc21	0.059	Ki [4]: 0.283 µM
COc1ccccc1N1CCN(Cc2ccn(-c3ccccc3C)c2)CC1	–	Ki [5]: 0.041 µM; Ki [6]: 0.021 µM
Cc1ccc(-n2cc(CN3CCN(c4ccccc4)CC3)c3ccccc32)cc1	0.332	–
CN(C)CCc1cn(-c2ccccc2)c2ccccc12	0.062	Ratio Ki [7]: 19; Ki [4]: 1.2 µM
c1ccc(N2CCN(Cc3cn(-c4cccnc4)c4ccccc34)CC2)cc1	0.19	–
Cc1ccccc1-n1cc(CN2CC=C(c3ccccc3)CC2)c2ccccc21	0.178	–
c1ccc(N2CCN(Cc3cn(-c4ccccn4)c4ccccc34)CC2)cc1	0.095	–
CC(C)c1ccccc1-n1cc(CN2CCN(c3ccccc3)CC2)c2ccccc21	0.118	–

Second part, led by results:

Ki [1] [µM]	SMILES	also measured
0.081	FC(F)(F)c1ccccc1-n1cc(CN2CCN(c3ccccc3)CC2)c2ccccc21	–
0.015	COc1ccccc1N1CCN(Cc2cn(-c3ccccc3C)c3ccccc23)CC1	–
0.017	Oc1ccccc1N1CCN(Cc2cn(-c3ccccc3)c3ccccc23)CC1	–
0.017	COc1ccccc1N1CCN(Cc2cn(-c3cccc(C)c3C)c3ccccc23)CC1	inhibition [2]: 0%; inhibition [3]: 0%
0.036	N#Cc1ccccc1-n1cc(CN2CCN(c3ccccc3)CC2)c2ccccc21	–
0.057	Oc1ccccc1N1CCN(Cc2cn(-c3cccc4ccccc34)c3ccccc23)CC1	–
0.055	COc1ccccc1N1CCN(Cc2cn(-c3ccccn3)c3ccccc23)CC1	–
0.095	Cc1ccccc1-n1cc(CN2CCN(c3ccccc3)CC2)c2ccccc21	–
0.086	COc1ccccc1-n1cc(CN2CCN(c3ccccc3)CC2)c2ccccc21	–
0.09	Cc1cccc(-n2cc(CN3CCN(c4ccccc4)CC3)c3ccccc32)c1	–
0.07	COc1ccccc1N1CCN(Cc2cn(-c3cccc4ccccc34)c3ccccc23)CC1	inhibition [2]: 10%; inhibition [3]: 6%
0.01	COc1ccccc1N1CCN(Cc2cn(-c3ccccc3)c3ccccc23)CC1	–
0.058	COc1ccccc1N1CCN(Cc2cn(-c3ccccc3C(C)C)c3ccccc23)CC1	–
